# Bioassay records as filed in PubChem.
# An excerpt weighted towards active compounds, which were near 3.7% of everything screened.
# Mdm2 MdmX PPI – inhibitors of human Mdm2/MdmX interaction; SaOS-2 split-luciferase Mdm2/MdmX complementation, luminescence; hit rate 3% among 330,000; inhibition, % at 8 µM;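 active = inhibition of at least 50% at 8 µM in the primary screen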
# XBP1 UPR activ – adaptive UPR (XBP1) activation; CHO-XBP1 luciferase reporter, IRE1-XBP1 UPR activation, luminescence; percent of tunicamycin response, DMSO as zero; AID 463104; hit rate 0.33% among 330,000; activation, % at 20 µM;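 active = versus positive control, 20 µM dose yields 30% or more activation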;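 note: 100% = tunicamycin at 10 µg/mL and 0% = DMSO only wells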
#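 Material: CHO cell line with stable XBP1 luciferase reporter; schedule: 16-18 h cell attachment at 37 °C, then 6 h compound exposure; signal: glow luminescence from Steady-Glo reagent; medium: serum-containing F12 medium, 10% FBS; benchmarks: tunicamycin 10 µg/mL and vehicle-only wells; read-out: percent activation relative to tunicamycin reference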
# MDM2 E3 inh – blocks human Mdm2 ubiquitin ligase activity | Q00987 | cell-based MDM2 ubiquitination luciferase reporter, 2 h; 0 = plate control, 100 = twice control, blank-subtracted | signal enhancement, % at 5 µM | hit rate 0.11% among 210,000 | AID 1230;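 active = signal enhancement of 30% or more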;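 note: luminescence tracks abundance of the self-degrading MDM2-luciferase fusion protein; higher signal means inhibition of MDM2 E3 ligase activity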
# Target sequence (Q00987 whole entry, looked up, the tested form may be a part): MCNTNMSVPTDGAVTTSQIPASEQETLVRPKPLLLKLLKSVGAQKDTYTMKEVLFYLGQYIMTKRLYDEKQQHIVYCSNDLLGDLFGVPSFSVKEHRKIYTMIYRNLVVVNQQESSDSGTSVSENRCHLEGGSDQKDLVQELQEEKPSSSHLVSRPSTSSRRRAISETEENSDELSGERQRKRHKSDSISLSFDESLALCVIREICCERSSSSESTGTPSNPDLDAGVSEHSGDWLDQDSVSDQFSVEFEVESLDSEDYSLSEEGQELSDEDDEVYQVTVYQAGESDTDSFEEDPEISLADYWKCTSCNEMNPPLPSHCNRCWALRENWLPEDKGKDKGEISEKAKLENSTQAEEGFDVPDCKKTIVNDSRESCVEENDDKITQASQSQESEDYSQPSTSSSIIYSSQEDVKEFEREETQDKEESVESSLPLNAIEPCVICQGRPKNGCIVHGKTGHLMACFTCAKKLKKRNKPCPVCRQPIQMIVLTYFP
#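 test system = mammalian cells stably expressing self-ubiquitinating, self-degrading MDM2 E3–luciferase fusion | quantity = 2000 cells/well | incubation = cell settling 4 h, compound treatment 2 h, both 37 °C | signal = luminescence with SteadyLite reagent, 15 min at room temperature | evaluation = % enhancement relative to plate controls after blank subtraction | benchmarks = plate controls and plate blanks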
# Dynein cargo inh – blocks dynein driven cargo transport along microtubules. 3617.4 mouse cells, GR-EGFP nuclear translocation imaging; test concentration mostly 20 µM; stimulated with dexamethasone, 1 µM; hits give low values. z-score, hits read low. hit rate 0.47% among 220,000;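 active = plate z-score of nuclear minus cytoplasmic receptor signal below a set negative limit, without overly bright fluorescence or cell loss, cut at about -3.5 in these data, passing the limit was not always enough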;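 note: z-score of nuclear minus cytoplasmic ring GR-EGFP intensity difference per well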
#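 Also added – dexamethasone, 1.0 µM final · Buffer or medium – tet-free, stripped-serum medium · Schedule – induction 48 h, compound 1 h, agonist 30 min · Detection – formaldehyde fixation, Hoechst nuclear stain, 10x automated fluorescence imaging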
# B2AR ag – agonists of human beta-2 adrenergic receptor inducing internalization; P07550; Am2.2-beta2AR cells, FAP receptor internalization, flow cytometry; response, % (test concentration not listed); hit rate 0.43% among 340,000;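 active = response above a set limit, near 3 SD of response in nonfluorescent compounds, cut at about 42% in these data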
# UPR CHOP act – apoptotic UPR (CHOP) activation; hit rate 0.34% among 330,000; activation, % at 10 µM; CHO-CHOP luciferase reporter, luminescence; percent of tunicamycin response over DMSO baseline;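 active = at 10 µM dose, activation of 40% or more, normalized to positive control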;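 note: 100% = tunicamycin at 10 µg/mL and 0% = DMSO alone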
#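 Material: CHO-CHOP cells, stable luciferase reporter of PERK-eIF2a-CHOP signalling; quantity: 500 reporter cells seeded per well; buffer or medium: F12 medium containing 10% fetal bovine serum; compound: one dose, 10 µM in 0.5% DMSO; incubation: 6 h compound treatment, 37 °C; measured by: Steady-Glo luciferase luminescence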
# The depositor's hits bear a star; / = no result given; ! = repeats disagree.
SMILES,Mdm2 MdmX PPI,XBP1 UPR activ,MDM2 E3 inh,Dynein cargo inh,B2AR ag,UPR CHOP act
CCc1nc(C)cn1S(=O)(=O)c1ccc([N+](=O)[O-])cc1,15,0,12,-0.69,3,0
N=C1C(c2nc3ccccc3[nH]2)=C(O)CN1c1ccccc1,13,3,41*,0.79,-7,5
CCN(Cc1cc2ccccc2[nH]c1=O)S(=O)(=O)c1ccccc1,29,-3,-3,0.27,-24,0
O=C1N/C(=C/c2ccc(N3CCOCC3)o2)C(=O)N1c1ccccc1,/,/,47*,-6.2*,4,/
COc1cc(CN2CCCN(C)CC2)cc([N+](=O)[O-])c1O,13,-3,/,/,11,0
CCOC(=O)c1nc2sc3c(c2c(=O)[nH]1)CCC(C)C3 (stereo unspecified),5,2,/,1,56*,0
COc1cc(/C=C/C(=O)O)cc(S(=O)(=O)N(CC(C)C)CC(C)C)c1OC,-30,-2,-16,-0.33,3,0
Cc1ccccc1CN1N=C(/C=C/c2ccccc2)CCC1=O,22,-3,22,-0.66,48*,1
CC(=O)Nc1ccc(S(=O)(=O)N2CCN(S(=O)(=O)N3CCC(C)CC3)CC2)cc1,14,-1,/,/,3,1
O=C1c2ccccc2C(=O)C12OC2c1ccc(Cl)cc1Cl (stereo unspecified),/,/,-24,-4.6*,3,/
CCc1ccccc1NC(=O)C1(S(=O)(=O)c2ccc(C)cc2)CC1,3,-1,/,/,-3,1
COc1cccc(C(=O)/C=C/Nc2ccc(S(=O)(=O)Nc3cccc(C(C)=O)c3)cc2)c1,1,4,-18,0.1,13,10
CN1C/C(=C/c2cccnc2)C(=O)/C(=C/c2cccnc2)C1,/,/,/,-5.9*,43*,/
CCOC(=O)c1ccc(N=c2sc(C(=O)OC)cc(=O)n2CCCN2CCOCC2)cc1,12,-2,-12,-3.6*!,17,2
CCN(CC)C(=O)CN1CCN(c2ncccn2)CC1,25,-5,53*,-0.3,3,-1
O=C(c1c[nH]c(C(=O)C(Cl)(Cl)Cl)c1)c1c(F)cccc1F,-5,-9,/,/,46*,0
C=CCC[C@@H](Cc1ccc(F)cc1)C(=O)OC[C@@H](Cc1c[nH]c2ccccc12)NC(=O)[C@@H](CC=C)CC(=O)NCCO,35,-1,/,/,-4,0
CCOc1ccc(NC(=O)CN(C)S(=O)(=O)c2cnc[nH]2)cc1,-9,1,32*,-0.4,0,0
C#CCOCCOCCOCCNc1nc(N2CCN(C(=O)CCCCCCCCCCNC(=O)[C@H](CCCCN)n3cc(CCO)nn3)CC2)nc(N2CCN(C(=O)CCCCCCCCCCNC(=O)[C@@H]([C@H](C)O)n3cc(C)nn3)CC2)n1,0,1,/,/,87*,1
COc1ccc(CCNC(=O)COC(=O)C2CC2)cc1OC,-2,2,/,/,4,-1
CC(C)Oc1ccc(C(=O)NC(=S)N2CCOCC2)cc1,10,-2,53*,-0.23,4,0
CCCCNc1nc(-c2ccccc2)c(C(=O)OCC)cc1C#N,40,2,-3,-0.69,-17,-2
C#CCOCCOCCOCCNc1nc(N2CCN(C(=O)[C@H](Cc3ccc(O)cc3)n3cc([C@@H](N)C(C)CC)nn3)CC2)nc(N2CCN(C(=O)[C@H](Cc3cc4ccccc4[nH]3)n3cc([C@@H](N)C(C)CC)nn3)CC2)n1 (stereo partly specified),6,-4,/,0.99,58*,1
CCN(CC)c1ccc(C(=O)O)cc1,-20,0,-19,1.2,3,0
CCS(=O)(=O)c1ncc(CO)n1CCc1ccccc1,5,-5,/,/,-1,1
SMILES,Mdm2 MdmX PPI,XBP1 UPR activ,MDM2 E3 inh,Dynein cargo inh,B2AR ag,UPR CHOP act
Cc1ccc(Cl)cc1N1CCN(S(=O)(=O)c2ccc3c(c2)CC(=O)N3C)CC1,16,-3,/,/,-17,2
N#CN1CCC(NS(=O)(=O)c2ccc(C(F)(F)F)cc2)CC1,-38,0,/,/,-4,0
O=C(/C=C/Nc1ccc(Nc2ccccc2)cc1)c1cccs1,/,/,-14,-0.19,50*,/
COc1ccc(NC(=O)c2cc3ccccc3cc2OC)cc1,-78,3,/,/,20,7
O=C(COC(=O)c1ccc2c(c1)C(=O)N(c1cccc3ncccc13)C2=O)c1ccc(Cl)cc1,-20,-3,5,-0.11,63*,-2
O=C(Nc1ccc(N2CCCC2)c(Cl)c1)c1cccc(-c2cc3ccccc3oc2=O)c1,2,0,-11,1.2,61*,-1
O=[N+]([O-])c1ccc(SNc2ccccc2)c([N+](=O)[O-])c1,/,/,/,/,-10,/
Cc1cc(NC(=O)CCC(=O)N(CC(=O)NCC2CCCO2)c2ccc(C(C)C)cc2)no1 (stereo unspecified),-14,3,/,/,4,-1
O=C(O)Cc1cn(Cc2ccc(F)cc2)c2ccccc12,-2,-2,-3,-0.95,7,47*
Nc1nc(-c2ccccn2)nc(N)c1Cc1ccc(Cl)cc1Cl,40,43*,-7,-0.23,-9,34
O=C(C1CCC(=O)N(C2CC2)C1)N(CCO)Cc1ccccc1 (stereo unspecified),7,-3,/,/,-1,2
CC(C)c1cccc(C(C)C)c1NC(=O)CN1C(=O)NC2(CCCCCCC2)C1=O,11,2,/,/,-2,-2
O=C(C(=Cc1ccccc1)CN1CCCCC1)c1ccccc1,/,/,/,/,49*,/
COC(=O)/C=C1\C(=O)N(c2nc3ccc(OC)cc3s2)C(=S)N1c1ccc(F)cc1,10,14,-3,-0.97,/,73*
O=C(O)CCCN1C(=O)/C(=C\c2ccc(-c3nc4ccccc4s3)o2)SC1=S,-11,5,-14,1.6,53*,4
O=C(Nc1ccc(S(=O)(=O)Nc2nccs2)cc1)c1nn(-c2ccccc2)ccc1=O,19,-5,/,/,58*,-3
Cc1ccc2oc(-c3cccc(NC(=O)Cn4cnc5c(=O)n(C)c(=O)n(C)c54)c3)nc2c1,-28,26,-15,-1.2,/,4
OCC1(Cc2ccc(Cl)cc2)CCN(CCCc2ccccc2)CC1,32,-2,-8,-0.59,7,1
CN(CC(=O)NCCc1ccccc1)S(=O)(=O)c1ccc(Br)s1,-5,2,/,/,-5,0
CC(OC(=O)CC1CCCC1)C(=O)Nc1ccc(S(N)(=O)=O)cc1 (stereo unspecified),11,-1,/,/,3,1
O=C(Nc1cc(S(=O)(=O)N2CCOCC2)ccc1N1CCOCC1)c1ccc([N+](=O)[O-])s1,37,-1,/,/,4,3
COc1cccc(/C=N/Nc2ncnc3c2[nH]c2ccc(C)cc23)c1OC,42,7,-7,-0.0052,52*,4
CC(=O)Cc1nsc(Nc2ccc(C)cc2)n1,-47,2,38*,0.17,7,3
O=C(Cc1csc(N2CCOCC2)n1)N/N=C/c1ccc(O)c(O)c1O,/,/,-32,-0.66,46*,/
